Seven compounds from ChEMBL document CHEMBL4251721, “Imidazole Alkaloids and Their Zinc Complexes from the Calcareous Marine Sponge Leucetta chagosensis” (J Nat Prod, 2018) can be followed below.

For orientation: IC50 means the concentration at which inhibition is half-maximal.

The test system of assay [1] is THP-1. Nature of the assay: Antiinflammatory activity in human THP1 cells assessed as inhibition of LPS-stimulated TNFalpha production by measuring TNF-alpha level in serum at 10 uM preincubated for 2 hrs followed by LPS addition measured after 22 hrs by flow cytometry (reference value: 9900 +/- 300 pg/ml). Type of assay: functional. On the technique in general: A flow cytometer gives signals particle by particle.

Assay [2] concerns THP-1. The assay can be described thus: Antiinflammatory activity in human THP1 cells assessed as inhibition of LPS-stimulated IL-6 production by measuring IL-6 level in serum at 10 uM preincubated for 2 hrs followed by LPS addition measured after 22 hrs by flow cytometry (reference value: 6100 +/- 200 pg/ml). Type of assay: functional.
Assay [3] relates to THP-1. The assay can be described thus: Antiinflammatory activity in human THP1 cells assessed as inhibition of LPS-stimulated MCP-1 level in serum at 10 uM preincubated for 2 hrs followed by LPS addition measured after 22 hrs by flow cytometry. Format: functional, cell-based.
The subject of assay [4] is THP-1. The assay can be described thus: Antiinflammatory activity in human THP1 cells assessed as inhibition of LPS-stimulated IL-10 level in serum at 10 uM preincubated for 2 hrs followed by LPS addition measured after 22 hrs by flow cytometry. Format: functional, cell-based.
The test system of assay [5] is THP-1. The assay can be described thus: Antiinflammatory activity in human THP1 cells assessed as inhibition of LPS-stimulated IL-12p70 level in serum at 10 uM preincubated for 2 hrs followed by LPS addition measured after 22 hrs by flow cytometry. Type of assay: functional, cell-based.
The subject of another assay is A549. Nature of the assay: Cytotoxicity against human A549 cells assessed as reduction in cell viability after 72 hrs by CCK-8 assay. Type of assay: functional, cell-based. The following applies: A549, 72 h. In general terms: Tetrazolium dyes change colour on reduction, which living cells bring about.
A further assay deals with PC-9. Nature of the assay: Cytotoxicity against human PC9 cells assessed as reduction in cell viability after 72 hrs by CCK-8 assay. Format: functional, cell-based. The following applies: PC-9, 72 h.
Assay [6] deals with MCF7. The assay can be described thus: Cytotoxicity against human MCF7 cells assessed as reduction in cell viability after 72 hrs by CCK-8 assay. Conditions: MCF7, 72 h. Type of assay: functional, cell-based. In short, it runs like this:
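Cells were kept at 37 °C in DMEM with 10% nondialyzed FBS and 2 mM L-glutamine. The Oct4-GFP line is MCF-7 made stem-like by lentiviral Oct4-GFP overexpression. Cells were seeded at 3000/well and grown 24 h, then exposed to six concentrations of compound (DMSO solutions) for 72 h.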

In assay [7] the test system is MCF7. The assay can be described thus: Induction of apoptosis in human MCF7 cells assessed as viable cells at 10 uM after 24 hrs by Annexin V-FITC/propidium iodide staining based flow cytometry (reference value: 96.6%). Format: functional. The following applies: MCF7, 24 h, read-out: Activity.
The test system of assay [8] is MCF7. Nature of the assay: Cytotoxicity against human MCF7 cells expressing Oct4-GFP assessed as reduction in cell viability after 72 hrs by CCK-8 assay. Format: functional, cell-based. Conditions: MCF7, 72 h. In short, it runs like this: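 Cells were kept at 37 °C in DMEM with 10% nondialyzed FBS and 2 mM L-glutamine. The Oct4-GFP line is MCF-7 made stem-like by lentiviral Oct4-GFP overexpression. Cells were seeded at 3000/well and grown 24 h, then exposed to six concentrations of compound (DMSO solutions) for 72 h. CCK-8 was added for 2 h at 37 °C and A450 read to give IC50.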

Assay [9] relates to MCF7. Nature of the assay: Induction of apoptosis in human MCF7 cells assessed as viable cells at 5 uM after 24 hrs by Annexin V-FITC/propidium iodide staining based flow cytometry (reference value: 96.6%). Type of assay: functional. Conditions: MCF7, 24 h, read-out: Activity.
For assay [10], the system named is MCF7. The assay can be described thus: Induction of apoptosis in human MCF7 cells assessed as early apoptotic cells at 5 uM after 24 hrs by Annexin V-FITC/propidium iodide staining based flow cytometry (reference value: 0.866%). Type of assay: functional.
For assay [11], the system named is MCF7. The assay can be described thus: Induction of apoptosis in human MCF7 cells assessed as late apoptotic cells at 5 uM after 24 hrs by Annexin V-FITC/propidium iodide staining based flow cytometry (reference value: 0.309%). Type of assay: functional.
The subject of assay [12] is MCF7. Nature of the assay: Induction of apoptosis in human MCF7 cells assessed as necrotic cells at 5 uM after 24 hrs by Annexin V-FITC/propidium iodide staining based flow cytometry (reference value: 2.19%). Format: functional.
Assay [13] concerns MCF7. The assay can be described thus: Induction of apoptosis in human MCF7 cells assessed as early apoptotic cells at 10 uM after 24 hrs by Annexin V-FITC/propidium iodide staining based flow cytometry (reference value: 0.866%). Type of assay: functional.
Assay [14] relates to MCF7. Nature of the assay: Induction of apoptosis in human MCF7 cells assessed as late apoptotic cells at 10 uM after 24 hrs by Annexin V-FITC/propidium iodide staining based flow cytometry (reference value: 0.309%). Format: functional.
Assay [15] concerns MCF7. The assay can be described thus: Induction of apoptosis in human MCF7 cells assessed as necrotic cells at 10 uM after 24 hrs by Annexin V-FITC/propidium iodide staining based flow cytometry (reference value: 2.19%). Type of assay: functional.
Assay [16] relates to MCF7. The assay can be described thus: Induction of apoptosis in human MCF7 cells assessed as early apoptotic cells after 24 hrs by Annexin V-FITC/propidium iodide staining based flow cytometry. Format: functional, cell-based.
For assay [17], the system named is MCF7. Nature of the assay: Induction of apoptosis in human MCF7 cells assessed as late apoptotic cells after 24 hrs by Annexin V-FITC/propidium iodide staining based flow cytometry. Format: functional, cell-based.

Structures are written as SMILES. Active and inactive are the calls of the source. No cut-off for these calls is given here.

Turning to `Nc1cccc2c1C(=O)N(C1CCC(=O)NC1=O)C2=O` (configuration not stated) [POMALIDOMIDE], in the assay with THP-1 [1], the Activity was 7500 pg/mL.

Regarding `COc1ccc(C2=C3C(=NC(=N)N3C)C(=O)c3c(OC)ccc(OC)c32)cc1`, the Activity in the assay with THP-1 [2] was found to be 5400 pg/mL; in the assay with THP-1 [1], 9700 pg/mL. In addition, the inhibition entry in the assay with THP-1 [3], with THP-1 [4] and with THP-1 [5] was “inactive” each time. Besides, the IC50 in the assay on A549, in the assay with PC-9 and in the assay on MCF7 [6] was more than 20 µM in each case.

For `CC(C)=CCC/C(C)=C/Cc1cc(-c2coc3cc(O)ccc3c2=O)ccc1O`, the Activity with THP-1 [2] was found to be 2700 pg/mL.

As to `CC(=O)O[C@H]1C(=O)[C@@]2(C)[C@H]([C@H](OC(=O)c3ccccc3)[C@]3(O)C[C@H](OC(=O)[C@H](O)[C@@H](NC(=O)c4ccccc4)c4ccccc4)C(C)=C1C3(C)C)[C@]1(OC(C)=O)CO[C@@H]1C[C@@H]2O` [PACLITAXEL], the IC50 amounted to 0.0032 µM with A549 and 0.0027 µM with PC-9.

`CNC1=N/C(=N/c2nc(Cc3ccc4c(c3)OCO4)cn2C)C(=O)O1`: the Activity was 7600 pg/mL with THP-1 [2] and 9900 pg/mL in the assay on THP-1 [1]. Further, the inhibition entry in the assay on THP-1 [3], with THP-1 [4] and with THP-1 [5] was “inactive” throughout. Further, the IC50 in the assay on A549, in the assay on PC-9 and with MCF7 [6] was more than 20 µM in each case.

In the case of `CN/C(N)=N\C(=O)Nc1nc(Cc2ccc3c(c2)OCO3)cn1C`, the Activity with THP-1 [2] turned out to be 5000 pg/mL; in the assay with THP-1 [1], 7800 pg/mL. Besides, the inhibition result in the assay on THP-1 [3], with THP-1 [4] and in the assay on THP-1 [5] was “inactive” throughout. In addition, the IC50 in the assay on A549, with PC-9 and with MCF7 [6] was more than 20 µM in each case.

For the compound `COc1ccc(Cc2nc(/N=C3\NC(=O)N(C)C3=O)n(C)c2Cc2ccc(OC)c(OC)c2O)cc1` [PYRONAAMIDINE], the viability at 10 µM with MCF7 [7] worked out at 34.8%. Moreover, the IC50 with A549 stood at 7.8 µM; in the assay with PC-9 it was 5.6 µM; with MCF7 [6], 5.2 µM; in the assay on MCF7 [8] it was 10 µM. In the assay with MCF7 [9], the viability at 5 µM was found to be 82%. The Activity was 10.2% in the assay with MCF7 [10]; 6.25% with MCF7 [11]; 1.54% with MCF7 [12]; 32.3% with MCF7 [13]; 30.1% in the assay with MCF7 [14]; 2.55% in the assay with MCF7 [15]. The Activity result in the assay on MCF7 [16] and in the assay on MCF7 [17] was “Dose-dependent effect” each time.
